Dynein cargo inh: inhibitors of GR-EGFP nuclear translocation, primary screen, dynein cargo transport inhibitor project, imaging, high-content, 3617.4 mouse cells | test concentration mostly 20 µM; stimulated with dexamethasone, 1 µM; active compounds read low | z-score, hits read low | 220,000 tested, 0.47% active;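 active means plate z-score of nuclear minus cytoplasmic receptor signal below a set negative limit, without overly bright fluorescence or cell loss, cut at about -3.5 in these data, passing the limit was not always enough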;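 further: z-score of nuclear minus cytoplasmic ring GR-EGFP intensity difference per well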
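Also added – dexamethasone, 1.0 µM final · Buffer or medium – tet-free, stripped-serum medium · Schedule – induction 48 h, compound 1 h, agonist 30 min · Detection – formaldehyde fixation, Hoechst nuclear stain, 10x automated fluorescence imaging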
Autophagy HCS: autophagy modulators in MEF cells, primary screen, imaging, high-content, MEF GFP-LC3; MEF GFP-LC3 puncta imaging; test concentration mostly 10 µM; calls only at 10 µM (by protocol); 190,000 tested, 0.98% active; AID 463193, 2010;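 active means percentage of spot-positive cells more than 3 SD above its plate mean, without a fluorescence outlier flag or 80% toxicity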;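 further: spot-positive cell cutoff set from DMSO-treated cells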
HCT116 PTEN-null: growth suppression of PTEN-null HCT116, primary screen, cell-based, CellTiter-Glo; HCT116 PTEN-null viability, 60 h; active compounds read low; viability, % at 10 µM; 140,000 tested, 1.2% active;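 active means viability at or below a set limit, 4 SD under the median of all tested compounds, cut at about 3.7% in these data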;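 further: PTEN knockout HCT116 line with beta catenin targeted HCT116 as companion control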
Lmaj promast: Leishmania major promastigote growth inhibition, primary screen. inhibition, % at 10 µM. Leishmania major promastigotes, resazurin fluorescence viability. AID 1063, 2008. 200,000 tested, 9% active; in the data active means inhibition above about 50%;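 further: promastigotes grown with compound for 44 hours at 28 °C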
bCat KO growth: primary screen for growth suppressors in beta-catenin knockout HCT116 cells (colon tumor, human); HCT116 beta-catenin knockout viability, CellTiter-Glo, 60 h; active compounds read low; viability, % at 10 µM; 140,000 tested, 1.5% active;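 active means viability at or under a set limit, the compound median less 4 SD, cut at about 6% in these data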;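 further: 0% = Hyamine 1622 control at 20 µM and 100% = untreated cell control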
Numbers without * were called inactive; i = inactive; . = not tested or not shown; + = active, no number. Only some compounds are listed: those with a hit (about 9.2% of all), similar ones and a draw of the others.

SMILES	Dynein cargo inh	Autophagy HCS	HCT116 PTEN-null	Lmaj promast	bCat KO growth
N#Cc1ccc(Cl)cc1NC(=O)COC(=O)[C@H](CCC(N)=O)NC(=O)c1ccc(F)cc1	-0.33	i	94	-6	86
O=C(CCSc1ccc(Cl)cc1)c1cccs1	2.7	i	71	70*	43
CC1=Nc2cc(C(=O)NCc3ccco3)ccc2Sc2ccc(C)cc21	-0.046	i	10	59*	11
CC1=NNC(=O)C1CCC(=O)N/N=C/c1c(Cl)cccc1Cl (centres undefined)	-0.42	i	.	0	.
O=C(N/N=C\c1ccc(-c2ccc([N+](=O)[O-])cc2)o1)C1COc2ccccc2O1 (centres undefined)	-0.16	i	97	96*	95
Cc1ccc(CN2CCN(Cc3cccn3-c3ccc(Cl)cn3)CC2CCO)o1 (centres undefined)	-0.37	i	.	-1	.
CC(=O)NC(c1cccs1)c1cc([N+](=O)[O-])c2cccnc2c1O (centres undefined)	-0.49	i	3.8*	-3	5.6*
FC(F)(F)c1cccc(N2CCN(CC3CC=CCC3)CC2)c1 (centres undefined)	0.55	i	72	93*	79
Cc1cc(Nc2cccc([N+](=O)[O-])c2)n2c(nc3ccccc32)c1C#N	-0.088	i	4	15	3.4*
O=C(c1ccco1)c1cn[nH]c1-c1ccc(Cl)cc1O	0.14	i	100	-4	103
O=c1oc2ccc3ccccc3c2cc1-c1nc2ccccc2o1	-0.26	i	.	100*	.
COc1cccc2cc(C(C)N(CCCN3CCOCC3)C(=S)Nc3ccc(C)cc3)oc12 (centres undefined)	-0.92	i	.	19	.
O=C(NCCc1c[nH]c2ccccc12)C(=O)NCC(c1ccco1)N1CCN(c2ccccc2F)CC1 (centres undefined)	-0.22	i	71	76*	73
Nc1nc(Nc2ccccc2)nc2ccccc12	-0.16	i	62	80*	68
O=C(Nc1nc2ccc([N+](=O)[O-])cc2s1)c1ccco1	-0.51	i	.	-4	.
Nc1nnc(SCc2ccc(Cl)cc2)s1	-1.1	i	0.8*	-3	0.8*
Cc1cc(C)n(C(=O)CCCC(=O)n2nc(C)cc2C)n1	0.51	i	102	21	103
CCOC(=O)c1cc(-c2ccc(/C=N\n3cnnc3)o2)ccc1Cl	0.98	i	93	7	89
COc1cnc(-c2ccccn2)nc1Sc1cccc(Cl)c1	.	i	8	100*	8
CCn1c(CSc2nnc(-c3ccc4c(c3)OCO4)o2)nc2cc(S(=O)(=O)N(C)C)ccc21	-0.68	i	38	9	38
CCN(CC)c1ccc(-c2nn3c(-c4ccccc4OC)nnc3s2)cc1	-0.4	i	2.1*	46	3.3*
COc1ccccc1-n1cnc2cc(NCc3ccccc3O)ccc21	1.3	.	.	.	.
Cc1c(CNCCC2=CCCCC2)c(C(=O)O)c(C)n1Cc1ccccc1	0.85	i	.	0	.
O=C(CSc1nnnn1C1CCCCC1)NCc1cccs1	0.29	i	.	0	.
Cc1ccc(C)c(N(C)C(=O)COc2cc(=O)n(C)c3ccccc23)c1	0.13	+	91	-2	91
SMILES	Dynein cargo inh	Autophagy HCS	HCT116 PTEN-null	Lmaj promast	bCat KO growth
FC(F)(F)c1ccccc1CN1CCN(C2CCCCCC2)CC1	0.49	i	64	97*	57
NS(=O)(=O)c1ccc(NC(=O)c2ccc(S(=O)(=O)N3CCc4ccccc43)cc2)cc1	0.26	i	.	-7	.
CCCC(=O)OCCNc1cc(Sc2nc3ccccc3[nH]2)c2nonc2c1[N+](=O)[O-]	-3.4	i	3.6*	53*	3.6*
Nc1c(S(=O)(=O)c2cccs2)c2nc3ccccc3nc2n1/N=C/c1cccc(O)c1	-0.54	i	2.2*	58*	2.7*
NC1=NC(=O)S/C1=C\c1ccc(F)cc1	0.35	i	.	-9	.
CCCCCC#CCC#CCC#CCC#CCCCC(=O)O	0.24	i	92	84*	93
O=C(NNC(=O)c1ccc(F)cc1)C(=O)N1CCCCC1	0.82	i	106	95*	92
Cc1ccc(C(=O)NNc2cc(N3CCCC3)nc(N3CCCC3)n2)cc1	-0.65	i	80	100*	74
COc1ccc(S(=O)(=O)N2CCCCC2)cc1NC(=O)c1ccc(=O)[nH]c1	0.37	i	.	-1	.
CC(Nc1cccc2ccccc12)C(=O)N/N=C/c1ccc([N+](=O)[O-])cc1 (centres undefined)	0.41	i	71	0	77
N#Cc1c(N2C(=O)Nc3ccccc3N2O)sc2c1CCCC2	1.1	i	.	-3	.
COc1ccc(NS(=O)(=O)c2cccc(NC(=O)CCS(=O)(=O)c3ccccc3)c2)cc1	0.043	i	84	46	87
Cc1cccc(NS(=O)(=O)c2ccc3c(c2)OCCO3)c1	-0.33	i	83	74*	91
COc1ccc(OC(=O)c2cccc([N+](=O)[O-])c2)c(C(=O)/C=C/c2cccs2)c1	-0.7	i	93	73*	88
COc1ccc(C)cc1NS(=O)(=O)c1ccc(NC(=O)CN(c2cc([N+](=O)[O-])ccc2C)S(C)(=O)=O)cc1	0.52	i	34	0	40
CC(=O)Oc1ccccc1-n1c(C)nc(=O)c(-c2ccccc2)c1C	0.66	.	.	.	.
Cc1ccc(-n2c(C)nc3c(cnn3-c3ccc(F)cc3)c2=O)cc1C	-0.36	+	79	-5	76
O=C1c2cccc3c(O)ccc(c23)C(=O)N1Cc1ccccc1	-0.86	i	118	-6	101
COc1cccc(C(=O)NC(=S)N2CCN(c3ccc(C(F)(F)F)cc3[N+](=O)[O-])CC2)c1	-0.2	i	81	51*	71
Cc1c(Cl)cccc1NC(=O)CNc1cccc(S(=O)(=O)N(C)C)c1	-0.59	i	83	72*	87
CS(=O)(=O)N(Cc1ccc(Cl)cc1)c1ccc(C(=O)N2CCN(c3ccccc3)CC2)cc1	-0.49	i	65	13	68
CSCCC(NC(=O)c1ccccc1)C(=O)O (centres undefined)	1.3	i	.	-3	.

Source: PubChem
